Results taken from ChEMBL document CHEMBL1122660 (J Med Chem, 1984).

What was measured:
P388 [1] = experiment: Minimum effective dose against P388 leukemic cells; format: functional; details: Mus musculus, read-out: MED
P388 [2] = experiment: Optimum dose (mg/kg) against P388 leukemic cells; format: functional, Mus musculus
[3] = Distribution between 1-octanol and water containing phosphate buffer at pH 7.4; format: physicochemical; details: 1-octanol/water containing phosphate buffer
P388 [4] = experiment: Maximum percent T/C (antitumor activity) against P388 leukemia cells for Mitomycin C; format: functional, Mus musculus
P388 [5] = experiment: Maximum percent T/C (antitumor activity) against P388 leukemia cells; format: functional, Mus musculus
P388 [6] = experiment: Ratio of optimal dose (OD) and minimum effective dose (MED) required for antitumor activity in mice bearing P-388 lymphocytic leukemia; format: functional, Mus musculus
Mus musculus [7] = organism: Mus musculus; experiment: Percentage change in WBC at optimum dose on day 3; format: functional
[8] = Partition coefficient between 1-octanol and water containing phosphate buffer at pH 7.4; format: physicochemical; details: 1-octanol/water containing phosphate buffer
Mus musculus [9] = experiment: Evaluated for antitumor activity against B-16 melanoma in mice at a dose 4 mg/kg day, ip, on days 1, 4, and 7 against B-16 Melanoma cell; format: functional
In short: (§1)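 B-16 melanoma in mice, run at Bristol Laboratories by standard NCI protocols. Compound given ip on days 1, 4 and 7 in Me2SO + buffered saline vehicle; ten mice per dose. Read-outs per dose: %T/C, number of survivors, and weight change.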

Mus musculus [10] = experiment: Evaluated for antitumor activity against B-16 melanoma in mice at a dose 3 mg/kg day, ip, on days 1, 4, and 7 against B-16 Melanoma cell; format: functional; in short: as §1
Mus musculus [11] = experiment: Evaluated for antitumor activity against B-16 melanoma in mice at a dose 1 mg/kg day, ip, on days 1, 4, and 7 against B-16 Melanoma cell *-Tumors survivors on day 62; format: functional
Mus musculus [12] = experiment: Evaluated for antitumor activity against B-16 melanoma in mice at a dose 3 mg/kg day, ip, on days 1, 4, and 7 against B-16 Melanoma cell *-Tumors survivors on day 62; format: functional
Mus musculus [13] = experiment: Evaluated for antitumor activity against B-16 melanoma in mice at a dose 4 mg/kg day, ip, on days 1, 4, and 7 against B-16 Melanoma cell *-Tumors survivors on day 62; format: functional
Mus musculus [14] = experiment: Evaluated for antitumor activity against B-16 melanoma in mice at a dose 1 mg/kg day, ip, on days 1, 4, and 7 against B-16 Melanoma cell; format: functional; in short: as §1
Mus musculus [15] = experiment: Evaluated for antitumor activity against B-16 melanoma in mice aat a dose 1 mg/kg day, ip,on days 1, 4, and 7 against B-16 Melanoma cell; format: functional; in short: as §1
Mus musculus [16] = organism: Mus musculus; experiment: Maximum percent T/C (antitumor activity) against P388 leukemia cells for the compound; 144-325; format: functional
Mus musculus [17] = experiment: Evaluated for antitumor activity against B-16 melanoma in mice at a dose 2 mg/kg day, ip, on days 1, 4, and 7 against B-16 Melanoma cell; format: functional; in short: as §1
Mus musculus [18] = experiment: Evaluated for antitumor activity against B-16 melanoma in mice at a dose 2 mg/kg day, ip, on days 1, 4, and 7 against B-16 Melanoma cell *-Tumors survivors on day 62; format: functional
Mus musculus [19] = organism: Mus musculus; experiment: Maximum percent T/C (antitumor activity) against P388 leukemia cells for the compound. The number of 30-day survivors is given in the parenthesis.; format: functional
Mus musculus [20] = organism: Mus musculus; experiment: Maximum percent T/C (antitumor activity) against P388 leukemia cells for Mitomycin C. The number of 30-day survivors is given in the parenthesis.; format: functional
Mus musculus [21] = experiment: Evaluated for antitumor activity against B-16 melanoma in mice at a dose 8 mg/kg day, ip, on days 1, 4, and 7 against B-16 Melanoma cell; format: functional
Mus musculus [22] = experiment: Evaluated for antitumor activity against B-16 melanoma in mice at a dose 6 mg/kg day, ip, on days 1, 4, and 7 against B-16 Melanoma cell; format: functional
Mus musculus [23] = experiment: Evaluated for antitumor activity against B-16 melanoma in mice aat a dose 2 mg/kg day, ip,on days 1, 4, and 7 against B-16 Melanoma cell; format: functional

Compound | minimal effective dose (P388 [1]) [mg/kg] | OD (P388 [2]) [mg/kg] | T/C (P388 [4]) [%] | T/C (P388 [5]) [%] | Therapeutic ratio (P388 [6]) | Change (Mus musculus [7]) [%] | logD [8] | other results
COC12[C@@H]3N[C@@H]3CN1c1c(O)c(C)c(/N=C3/C=CC(=N)N=C3)c(O)c1[C@@H]2COC(N)=O (stereo not given in full) | 0.4 | 12.8 | 206 | 277 | 32 |  |  | logD [3]: -0.32
COC12[C@@H]3N[C@@H]3CN1C1=C(C(=O)C(Nc3cccc(N)c3)=C(C)C1=O)[C@@H]2COC(N)=O (stereo not given in full) | < 0.2 | 1.6 | 200 | 222 | >8 | -17 | 0.07 | 
COC12[C@@H]3N[C@@H]3CN1c1c(O)c(C)c(/N=C3\C=CC(=O)C=C3C)c(O)c1[C@@H]2COC(N)=O (stereo not given in full) | 0.4 | 25.6 | 200 | 244 | 64 | -34 |  | 
COC12[C@@H]3N[C@@H]3CN1C1=C(C(=O)C(Nc3nc(C)c(C)s3)=C(C)C1=O)[C@@H]2COC(N)=O (stereo not given in full) | 0.2 | 25.6 | 219 | 188 | 128 |  |  | logD [3]: 1.29
COC12[C@@H]3N[C@@H]3CN1c1c(O)c(C)c(N=C3C=CC(=O)C=C3)c(O)c1[C@@H]2COC(N)=O (stereo not given in full) | 0.2 | 25.6 | 144 | >300 | 128 | -27 | 0.63 | 
COC12[C@@H]3N[C@@H]3CN1C1=C(C(=O)C(Nc3nnc(C)s3)=C(C)C1=O)[C@@H]2COC(N)=O (stereo not given in full) | 0.8 | 25.6 | 267 | 222 | 32 | -32 |  | 
CO[C@@]12[C@H](COC(N)=O)C3=C(C(=O)C(C)=C(N)C3=O)N1C[C@@H]1N[C@@H]12 [MITOMYCIN] | 0.2 | 3.2 |  |  |  | -42 |  | Average weight gain (Mus musculus [9]): -0.1; T/C (Mus musculus [9]): 200%; Average weight gain (Mus musculus [10]): -0.1 g; T/C (Mus musculus [10]): 165%; Cures (Mus musculus [11]): 0; Cures (Mus musculus [12]): 0; Cures (Mus musculus [13]): 0; T/C (Mus musculus [14]): 155%; Average weight gain (Mus musculus [15]): 0.2 g; T/C (Mus musculus [16]): 144%; Average weight gain (Mus musculus [17]): 0.5 g; T/C (Mus musculus [17]): 152%; Cures (Mus musculus [18]): 0
COC12[C@@H]3N[C@@H]3CN1c1c(O)c(C)c(N=C3C=CC(=N)C=C3)c(O)c1[C@@H]2COC(N)=O (stereo not given in full) | < 0.2 | 12.8 |  |  | >64 | -64 | 0.07 | T/C (Mus musculus [19]): >337%; T/C (Mus musculus [20]): 250%
[H][C@@]12CN3c4c(O)c(C)c(/N=C5C=C/C(=N\CC(=O)O)C=C/5)c(O)c4[C@H](COC(N)=O)C3(OC)[C@]1([H])N2 (stereo not given in full) | 0.8 | 25.6 |  |  | 32 |  | -0.78 | T/C (Mus musculus [19]): 322%; T/C (Mus musculus [20]): 294%
COC12[C@@H]3N[C@@H]3CN1C1=C(C(=O)C(N=C3C=CC(=Nc4c(C)c(O)c5c(c4O)[C@H](COC(N)=O)C4(OC)[C@@H]6N[C@@H]6CN54)C=C3)=C(C)C1=O)[C@@H]2COC(N)=O (stereo not given in full) | 1.6 | 25.6 |  | 161 | 8 |  |  | T/C (Mus musculus [20]): 250%
COc1ccc(NC2=C(C)C(=O)C3=C(C2=O)[C@H](COC(N)=O)C2(OC)[C@@H]4N[C@@H]4CN32)cc1OC (stereo not given in full) | 0.2 | 12.8 | 278 |  | 64 |  |  | Average weight gain (Mus musculus [9]): -0.6 g; T/C (Mus musculus [9]): 252%; Average weight gain (Mus musculus [21]): 0.9 g; T/C (Mus musculus [21]): 227%; Average weight gain (Mus musculus [22]): 0.6 g; T/C (Mus musculus [22]): 263%; Average weight gain (Mus musculus [23]): -1.3 g; T/C (Mus musculus [19]): >333%; T/C (Mus musculus [17]): 180%
